Experimental data from paper PMC3528315 (The FASEB Journal, 2013).
“Also recorded” adds a separate entry of the source. Where two headings read alike, the source gives them in different places.

Columns and labels:
[1] = tested on: circulating polyclonal anti-MBP Abs from DA rats; format: binding; settings: SPR; DA rats immunized with MBP63–81
DA rats = settings: cited from earlier work
DA rats with EAE [2] = assay: EAE treatment with mSUV-encapsulated MBP peptides, disease scores; format: in vivo, Dark Agouti (DA) rats; settings: for disease course / therapeutic effect in words: 6 daily s.c. injections from d 7 after EAE induction, mean disease score; for delta: ranking of overall difference in MDS from the placebo group: ascending series, placebo = empty mSUV
[3] = tested on: Spinal cords of DA rats with EAE; assay: Spinal cord histology, gliosis and demyelination; format: in vivo, Dark Agouti (DA) rats
How it was run: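 Symptomatic EAE DA rats were dosed subcutaneously once daily for 6 d and followed for 28 d. Paraffin-embedded spinal cord sections were stained with hematoxylin–eosin and luxol fast blue and scored blind on 0–3 scales. Gliosis grades were mild (5–10 cells/focus), moderate (10–50 cells/focus) and severe (>50 cells/focus), and demyelination ran from none (0) to severe (3).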

[4] = tested on: autoAbs to full-length MBP; assay: Serum anti-MBP autoAbs; format: in vivo, DA rats; settings: ELISA, vs control/placebo group
How it was run: (§1)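 Wells were coated overnight at 4°C with MBP or Trx-fused MBP peptides (10 μg/ml, 100 mM carbonate/bicarbonate, pH 9.0) and blocked with 2% BSA for 1 h at 37°C. Rat sera were diluted 100- to 50,000-fold in PBS-Tween/0.5% BSA, with 5 USP units/ml heparin for MBP, and incubated 1 h at 37°C. HRP anti-rat (1:4000, 1 h, 37°C) and TMB followed, with a phosphoric acid stop and OD₄₅₀ read-out.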

[5] = tested on: autoAbs to MBP epitope 81–103; assay: Serum autoAbs; format: in vivo, DA rats; settings: ELISA, vs control/placebo group
How it was run: as §1

[6] = tested on: autoAbs to MBP epitope 146–170; assay: Serum autoAbs; format: in vivo, DA rats; settings: ELISA, vs control/placebo group
How it was run: as §1

IL-2 = assay: Immunostaining of spinal cord for IL-2; format: in vivo, DA rats; settings: immunohistochemistry
How it was run: (§2)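 EAE DA rats with symptoms got single daily subcutaneous injections of liposome formulations, reference drug or placebo for 6 d and were followed for 28 d. Spinal cords were fixed, dehydrated and paraffin-embedded, and sections were immunostained for IL-2, IFNγ or BDNF per the antibody makers' protocols. Scoring was blinded, against nonimmunized rats and untreated EAE rats.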

IFNγ = assay: Immunostaining of spinal cord for IFNγ; format: in vivo, DA rats; settings: immunohistochemistry
How it was run: as §2

BDNF = assay: Immunostaining of CNS / spinal cord for BDNF; format: in vivo, DA rats; settings: immunohistochemistry, vs placebo
How it was run: as §2

[7] = tested on: regulatory Th2 cells; BDNF expression; settings: cited from earlier work
DA rats with EAE [8] = assay: EAE treatment with p1 as such or encapsulated in SUV / mSUV; format: in vivo, Dark Agouti (DA) rats; settings: s.c.; mean disease score vs no treatment; p1 n=8, p1 SUV n=10, p1 mSUV n=9

For MDHARHGFLPRH, which “binding of autoAbs” value [1] is on record?
Its value is “not detected”.

For “GPBP68–88: fragment of the guinea pig myelin basic protein (HYGSLPQKSQRSQDENPVVHF; UniProt P25188 68-88, looked up, fragment)”, which “capability to induce EAE in DA rats” value (DA rats) is on record?
Its value is “slightly”.

What does the source list for glatiramer acetate [Copaxone]?
median maximum disease score vs placebo (DA rats with EAE [2]; 6 daily s.c. injections from d 7, Wilcoxon test, P < 0.05): significantly differed from the placebo group; disease course / therapeutic effect in words (DA rats with EAE [2]): significantly suppressed protracted EAE; delta: ranking of overall difference in MDS from the placebo group (DA rats with EAE [2]): p1 ≪ p2 mSUV ≈ p3 mSUV < p1 mSUV ≈ Copaxone < p123 mSUV; degree of demyelination, luxol fast blue staining [3]: reduced; serum concentration of autoAbs to full-length MBP [4]: significant decrease; serum autoAbs to MBP epitope 81–103 [5]: down-regulated; serum autoAbs to MBP epitope 146–170 [6]: down-regulated; IL-2 in spinal cord (IL-2): significantly down-regulated; IFNγ in spinal cord (IFNγ): significantly down-regulated; BDNF in CNS (BDNF): enhanced production of BDNF; induction of regulatory Th2 cells, cytokines and BDNF [7]: known to stimulate BDNF expression; induction of regulatory Th2 cells, cytokines and BDNF ([7]; listed as glatiramer acetate): induces the population of regulatory Th2 cells to become capable of crossing the BBB and producing anti-inflammatory cytokines IL-4, IL-6, IL-10, and brain-derived neurotrophic factor

With “MBP62–75: major encephalitogenic peptide in DA rats (WLKQSRSPLPSHAR; UniProt P02688 62-75, looked up, fragment)” as the substance, how does the “immunodominance of encephalitogenic peptide in DA rats” value (DA rats) read?
The value was “not immunodominant”.

With “p1: immunodominant MBP peptide MBP46–62, as such (without liposomes) (FGEADANQNNGTSSQDT; UniProt P02686 46-62, looked up, fragment)” as the substance, how does the “therapeutic effect on EAE” value (DA rats with EAE [8]) read?
Its value is “no detectable therapeutic effect”.

What about the “disease course / therapeutic effect in words” value (DA rats with EAE [2]) of the same substance?
Its value is “no therapeutic effect; also recorded: no detectable therapeutic activity”.

What about the “delta: ranking of overall difference in MDS from the placebo group” value (DA rats with EAE [2]) of the same substance?
The value was “p1 ≪ p2 mSUV ≈ p3 mSUV < p1 mSUV ≈ Copaxone < p123 mSUV”.

Which “capability to induce EAE in DA rats” value (DA rats) does the source give for “GPBP62–84: fragment of the guinea pig myelin basic protein (HAARTTHYGSLPQKSQRSQDENP; UniProt P25188 62-84, looked up, fragment)” here?
The value was “capable to induce EAE in DA rats”.
